For data set [1], the system named is Rattus norvegicus. In words: Ratio of […] to fraction unbound in Sprague-Dawley rat at 3 to 5 umol/kg, iv. It is filed as ADME, organism-based. The note with it: in vivo.
The target in data set [2] is T1, CYP1A2 (Homo sapiens, UniProt P05177).
T1 sequence (P05177 whole entry): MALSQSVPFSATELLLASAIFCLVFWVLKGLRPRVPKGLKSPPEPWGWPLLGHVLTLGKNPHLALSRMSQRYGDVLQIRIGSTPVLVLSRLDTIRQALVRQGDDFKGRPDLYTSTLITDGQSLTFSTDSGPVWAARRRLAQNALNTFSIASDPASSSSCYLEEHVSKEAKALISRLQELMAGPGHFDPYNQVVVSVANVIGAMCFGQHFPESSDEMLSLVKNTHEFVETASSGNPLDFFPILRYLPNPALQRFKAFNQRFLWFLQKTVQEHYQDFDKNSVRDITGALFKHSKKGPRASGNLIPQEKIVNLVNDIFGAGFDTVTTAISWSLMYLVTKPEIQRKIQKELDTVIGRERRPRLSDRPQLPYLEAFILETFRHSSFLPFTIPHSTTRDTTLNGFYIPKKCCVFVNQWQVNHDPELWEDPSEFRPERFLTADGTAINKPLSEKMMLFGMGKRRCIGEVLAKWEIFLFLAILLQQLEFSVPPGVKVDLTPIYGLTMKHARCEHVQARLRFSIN
In words: Inhibition of CYP1A2 at 13 uM. It is filed as ADME.

Data set [3] addresses Acetyl-CoA carboxylase 1 (Homo sapiens, UniProt Q13085). In words: Inhibition of human recombinant his-tagged ACC1 expressed in baculovirus/Sf9 cell assessed as inorganic phosphate formation […] measured after 1.5 hrs by Malachite green reagent method.
A short description of data set [4]: Clearance in C57BL/6 mouse at 20 umol/kg, iv and 20 umol/kg, po. The class given is ADME, organism-based. The note with it: in vivo.
In data set [5] the target is CYP2C9 (Homo sapiens, UniProt P11712). In words: Inhibition of CYP2C9 at 13 uM. The class given is ADME.
A short description of data set [6]: Fraction unbound in human plasma at 10 uM after 18 hrs by equilibrium dialysis method. The class given is ADME, cell-free.
In data set [7] the test system is Rattus norvegicus. Nature of the data set: Antiobesity activity in obese Zucker rat assessed as reduction in hepatic malonyl-coA level, iv administered 2 hrs. It is filed as functional. The arrangement: scale not given: the % may be the effect or the level left. The method, boiled down:
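Obese Zucker rats were anaesthetized with Inactin (180 mg/kg ip), tracheotomized and fitted with carotid and jugular catheters. After 1.5 h post-surgery stabilization at 37.5 °C, compound or vehicle was infused iv; lean vehicle controls were included. Hepatic malonyl-CoA was measured by ion-pair HPLC–negative ESI MS/MS against a ¹³C₃ internal standard and related to plasma free exposure (fu×Cp/rat ACC2 IC50).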

Data set [8] in a line: Volume of distribution in C57BL/6 mouse at 20 umol/kg, iv and 20 umol/kg, po. The note with it: in vivo. The class given is ADME, organism-based.
The target in data set [9] is CYP2C19 (Homo sapiens, UniProt P33261). In words: Inhibition of CYP2C19 at 13 uM. The class given is ADME.
The nature of data set [10]: Clearance in Sprague-Dawley rat at 3 to 5 umol/kg, iv. It is filed as ADME, organism-based. The note with it: in vivo.
Data set [11] concerns the target Acetyl-CoA carboxylase 1 (Rattus norvegicus, UniProt P11497). In words: Inhibition of rat ACC1 assessed as inorganic phosphate generation preincubated for 5 mins measured after 1.5 hrs using Malachite green reagent method.
Data set [12] addresses Acetyl-CoA carboxylase 2 (Homo sapiens, UniProt O00763). In words: Inhibition of human recombinant his-tagged ACC2 expressed in baculovirus/Sf9 cell assessed as inorganic phosphate formation […] measured after 1.5 hrs by Malachite green reagent method.
Data set [13] deals with Voltage-gated inwardly rectifying potassium channel KCNH2 (Homo sapiens, UniProt Q12809).
Data set [14] can be described thus: Solubility of the compound after 16 hrs by LC-UV/MS analysis. The class given is physicochemical.
Data set [15] addresses CYP2D6 (Homo sapiens, UniProt P10635). Nature of the data set: Inhibition of CYP2D6 at 13 uM. The class given is ADME.
Data set [16] in a line: Intrinsic clearance in human liver microsome at 1 uM after 30 mins by LC-UV/MS analysis. It is filed as ADME. The note with it: liver microsomes.
For data set [17], the species on record is Homo sapiens. In words: Ratio IC50 for human ACC2 to IC50 for human ACC1.
A short description of data set [18]: Lipophilicity, log D of the compound. It is filed as physicochemical. The note with it: octanol/water.
The target in data set [19] is CYP3A4 (Homo sapiens, UniProt P08684). In words: Inhibition of CYP3A4 at 13 uM. It is filed as ADME.
Data set [20] deals with Acetyl-Coenzyme A carboxylase 2 (Rattus norvegicus, UniProt Q1HEC0). Nature of the data set: Inhibition of ACC2 […] preincubated for 15 mins measured after 1.5 hrs using Malachite green reagent method.
A short description of data set [21]: Oral bioavailability in C57BL/6 mouse at 20 umol/kg. The class given is ADME, organism-based. The note with it: in vivo.
Data set [22] in a line: Half life in C57BL/6 mouse at 20 umol/kg, po. The note with it: in vivo. It is filed as ADME, organism-based.

SMILES strings stand for the structures. In brackets after ≈: the same amount, converted by molar mass.

Sequence of Acetyl-Coenzyme A carboxylase 2 (Q1HEC0 whole entry): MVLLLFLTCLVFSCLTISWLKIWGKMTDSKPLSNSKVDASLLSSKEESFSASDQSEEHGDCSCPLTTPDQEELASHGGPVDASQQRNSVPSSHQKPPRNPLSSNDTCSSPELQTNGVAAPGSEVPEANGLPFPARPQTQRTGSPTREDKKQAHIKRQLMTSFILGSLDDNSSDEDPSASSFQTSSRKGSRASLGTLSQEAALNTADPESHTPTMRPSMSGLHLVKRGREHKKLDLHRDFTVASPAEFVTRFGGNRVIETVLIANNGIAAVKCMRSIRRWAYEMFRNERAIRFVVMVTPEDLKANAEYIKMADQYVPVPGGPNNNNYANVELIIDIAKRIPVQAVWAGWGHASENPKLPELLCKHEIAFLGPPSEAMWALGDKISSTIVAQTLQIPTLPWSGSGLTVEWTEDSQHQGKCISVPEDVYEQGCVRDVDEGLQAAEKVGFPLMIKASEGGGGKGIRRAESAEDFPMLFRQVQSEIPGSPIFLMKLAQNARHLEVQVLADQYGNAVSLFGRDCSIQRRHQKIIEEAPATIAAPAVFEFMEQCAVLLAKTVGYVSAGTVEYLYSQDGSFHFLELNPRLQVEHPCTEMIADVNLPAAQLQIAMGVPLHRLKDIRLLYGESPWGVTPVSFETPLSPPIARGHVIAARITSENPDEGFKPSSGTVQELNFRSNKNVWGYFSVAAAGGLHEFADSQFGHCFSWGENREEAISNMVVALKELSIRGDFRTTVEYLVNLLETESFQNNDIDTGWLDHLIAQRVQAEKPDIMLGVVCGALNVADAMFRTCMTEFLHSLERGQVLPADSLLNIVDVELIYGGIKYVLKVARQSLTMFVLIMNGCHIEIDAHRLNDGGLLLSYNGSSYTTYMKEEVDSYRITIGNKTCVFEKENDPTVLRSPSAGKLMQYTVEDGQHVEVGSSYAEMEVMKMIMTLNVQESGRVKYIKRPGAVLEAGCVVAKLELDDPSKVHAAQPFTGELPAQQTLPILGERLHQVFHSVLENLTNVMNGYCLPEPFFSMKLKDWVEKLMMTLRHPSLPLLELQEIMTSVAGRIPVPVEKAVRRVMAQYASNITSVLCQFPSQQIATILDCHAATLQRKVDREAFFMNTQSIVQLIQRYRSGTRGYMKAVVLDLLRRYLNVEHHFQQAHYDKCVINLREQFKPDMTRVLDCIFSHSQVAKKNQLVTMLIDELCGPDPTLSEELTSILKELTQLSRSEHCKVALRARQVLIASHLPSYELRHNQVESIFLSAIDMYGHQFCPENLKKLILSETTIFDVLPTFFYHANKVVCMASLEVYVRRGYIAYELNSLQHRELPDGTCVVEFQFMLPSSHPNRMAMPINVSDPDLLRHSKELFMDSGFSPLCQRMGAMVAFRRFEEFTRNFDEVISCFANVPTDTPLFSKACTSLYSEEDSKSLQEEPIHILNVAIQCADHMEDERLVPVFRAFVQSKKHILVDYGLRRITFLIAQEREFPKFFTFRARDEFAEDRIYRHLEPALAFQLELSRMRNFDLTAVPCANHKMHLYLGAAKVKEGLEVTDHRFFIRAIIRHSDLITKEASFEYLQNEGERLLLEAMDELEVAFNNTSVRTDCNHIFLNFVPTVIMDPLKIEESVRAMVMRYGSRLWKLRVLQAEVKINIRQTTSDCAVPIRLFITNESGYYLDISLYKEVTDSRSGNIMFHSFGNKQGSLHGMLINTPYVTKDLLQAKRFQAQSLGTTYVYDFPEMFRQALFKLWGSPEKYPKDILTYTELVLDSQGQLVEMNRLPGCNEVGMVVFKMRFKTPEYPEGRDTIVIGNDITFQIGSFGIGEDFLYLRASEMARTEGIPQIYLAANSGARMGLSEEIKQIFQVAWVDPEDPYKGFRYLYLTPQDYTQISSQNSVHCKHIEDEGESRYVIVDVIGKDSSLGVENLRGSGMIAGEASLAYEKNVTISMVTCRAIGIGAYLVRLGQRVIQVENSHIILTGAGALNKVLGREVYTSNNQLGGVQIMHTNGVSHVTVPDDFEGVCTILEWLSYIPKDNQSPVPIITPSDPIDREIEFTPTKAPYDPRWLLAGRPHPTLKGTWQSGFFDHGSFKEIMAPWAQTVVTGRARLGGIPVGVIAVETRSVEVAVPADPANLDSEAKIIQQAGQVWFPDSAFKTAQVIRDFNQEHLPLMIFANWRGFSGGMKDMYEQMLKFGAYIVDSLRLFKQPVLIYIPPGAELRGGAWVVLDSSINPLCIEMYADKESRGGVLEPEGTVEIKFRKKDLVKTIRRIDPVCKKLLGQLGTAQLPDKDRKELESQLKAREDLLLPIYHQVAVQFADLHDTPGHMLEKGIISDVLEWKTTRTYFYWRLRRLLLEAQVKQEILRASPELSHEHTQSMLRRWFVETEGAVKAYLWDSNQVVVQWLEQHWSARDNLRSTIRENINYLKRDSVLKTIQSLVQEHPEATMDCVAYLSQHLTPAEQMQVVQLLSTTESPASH
Sequence of CYP2C9 (P11712 whole entry): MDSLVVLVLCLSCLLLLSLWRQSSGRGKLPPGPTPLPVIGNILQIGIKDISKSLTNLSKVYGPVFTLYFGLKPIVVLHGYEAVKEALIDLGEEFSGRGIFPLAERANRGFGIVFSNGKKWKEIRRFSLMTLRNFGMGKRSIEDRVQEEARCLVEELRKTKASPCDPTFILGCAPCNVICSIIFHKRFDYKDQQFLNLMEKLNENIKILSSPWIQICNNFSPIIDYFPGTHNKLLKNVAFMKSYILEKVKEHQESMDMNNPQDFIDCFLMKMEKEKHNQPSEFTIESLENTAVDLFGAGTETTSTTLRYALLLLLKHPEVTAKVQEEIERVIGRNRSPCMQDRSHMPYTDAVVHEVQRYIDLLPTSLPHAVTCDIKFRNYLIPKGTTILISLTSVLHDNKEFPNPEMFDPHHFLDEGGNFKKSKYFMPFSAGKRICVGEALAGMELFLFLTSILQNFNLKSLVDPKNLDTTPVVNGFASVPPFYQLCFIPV
Sequence of CYP2C19 (P33261 whole entry): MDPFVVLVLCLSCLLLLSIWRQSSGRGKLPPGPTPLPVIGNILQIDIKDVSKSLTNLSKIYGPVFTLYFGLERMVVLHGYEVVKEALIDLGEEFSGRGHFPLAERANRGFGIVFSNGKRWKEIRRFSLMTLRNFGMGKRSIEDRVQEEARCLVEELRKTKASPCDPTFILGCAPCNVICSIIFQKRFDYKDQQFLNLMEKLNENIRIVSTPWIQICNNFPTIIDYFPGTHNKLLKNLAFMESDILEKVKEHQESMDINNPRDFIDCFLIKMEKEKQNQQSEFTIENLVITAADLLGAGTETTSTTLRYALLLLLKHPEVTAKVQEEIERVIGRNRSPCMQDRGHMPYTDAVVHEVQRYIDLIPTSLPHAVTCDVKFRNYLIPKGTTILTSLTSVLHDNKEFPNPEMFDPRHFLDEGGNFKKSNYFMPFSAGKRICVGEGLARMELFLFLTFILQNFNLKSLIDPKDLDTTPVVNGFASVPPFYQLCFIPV
Sequence of CYP3A4 (P08684 whole entry): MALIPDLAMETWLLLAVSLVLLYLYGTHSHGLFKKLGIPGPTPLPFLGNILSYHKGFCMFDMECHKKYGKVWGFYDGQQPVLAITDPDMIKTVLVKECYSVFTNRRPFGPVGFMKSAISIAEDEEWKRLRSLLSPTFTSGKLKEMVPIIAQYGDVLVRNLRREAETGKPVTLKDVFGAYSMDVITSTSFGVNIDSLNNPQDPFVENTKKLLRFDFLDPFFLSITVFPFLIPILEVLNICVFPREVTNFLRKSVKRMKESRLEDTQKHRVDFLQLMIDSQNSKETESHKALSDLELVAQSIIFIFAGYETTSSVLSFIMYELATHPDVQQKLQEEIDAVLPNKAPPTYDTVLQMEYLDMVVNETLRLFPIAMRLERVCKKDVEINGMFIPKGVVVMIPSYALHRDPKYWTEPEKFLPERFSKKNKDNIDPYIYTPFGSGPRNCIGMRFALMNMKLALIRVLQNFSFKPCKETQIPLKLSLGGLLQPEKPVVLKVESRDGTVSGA
Sequence of Voltage-gated inwardly rectifying potassium channel KCNH2 (Q12809 whole entry): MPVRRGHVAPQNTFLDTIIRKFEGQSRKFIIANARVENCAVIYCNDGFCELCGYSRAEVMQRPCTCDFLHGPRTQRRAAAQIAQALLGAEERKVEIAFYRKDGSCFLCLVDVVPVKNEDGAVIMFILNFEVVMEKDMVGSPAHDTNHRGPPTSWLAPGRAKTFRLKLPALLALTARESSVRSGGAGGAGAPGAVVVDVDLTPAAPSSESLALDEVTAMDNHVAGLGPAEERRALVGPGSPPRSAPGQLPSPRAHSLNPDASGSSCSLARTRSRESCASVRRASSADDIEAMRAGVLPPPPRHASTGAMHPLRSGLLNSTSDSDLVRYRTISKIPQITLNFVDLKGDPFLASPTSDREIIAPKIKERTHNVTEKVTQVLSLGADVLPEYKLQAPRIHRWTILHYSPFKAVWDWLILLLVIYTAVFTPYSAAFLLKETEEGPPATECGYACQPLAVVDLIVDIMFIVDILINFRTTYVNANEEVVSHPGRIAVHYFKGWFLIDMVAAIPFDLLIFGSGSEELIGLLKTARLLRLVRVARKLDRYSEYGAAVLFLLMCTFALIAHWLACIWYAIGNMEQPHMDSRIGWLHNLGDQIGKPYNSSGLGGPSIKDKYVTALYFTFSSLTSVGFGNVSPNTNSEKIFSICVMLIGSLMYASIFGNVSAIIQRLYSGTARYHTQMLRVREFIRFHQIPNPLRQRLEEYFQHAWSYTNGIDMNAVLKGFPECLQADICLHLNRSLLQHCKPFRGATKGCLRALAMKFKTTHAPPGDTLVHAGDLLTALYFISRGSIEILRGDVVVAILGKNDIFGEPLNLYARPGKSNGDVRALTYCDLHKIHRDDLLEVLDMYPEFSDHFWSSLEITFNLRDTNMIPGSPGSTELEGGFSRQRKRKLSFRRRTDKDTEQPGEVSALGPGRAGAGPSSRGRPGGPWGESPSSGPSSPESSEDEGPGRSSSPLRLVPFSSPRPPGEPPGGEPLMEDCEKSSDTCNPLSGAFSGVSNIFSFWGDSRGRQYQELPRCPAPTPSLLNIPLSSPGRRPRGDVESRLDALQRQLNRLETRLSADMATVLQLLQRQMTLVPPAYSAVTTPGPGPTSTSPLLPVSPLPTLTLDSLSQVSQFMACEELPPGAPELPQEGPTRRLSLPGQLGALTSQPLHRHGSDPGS

A word on the inhibition: it is the percentage by which the read-out fell short of the control. As a reminder, the IC50 is the concentration at which inhibition is half-maximal. One may read the fraction unbound as free concentration divided by total concentration. As a reminder, the solubility is the dissolved amount per volume that the medium holds. A word on the microsomal CLint: it is the capacity of the preparation to metabolise the compound, expressed as a volume cleared per time. Broadly, the logD is the decadic logarithm of the distribution of all forms, ionised or not, between an organic phase and buffer at a given pH. The half-life is the time in which the quantity being followed falls by half. Regarding `CN(C)CCC1CCN(c2cc(C(=O)NC[C@H]3CC[C@H](CNC(=O)OC(C)(C)C)CC3)c3ccccc3n2)CC1`, the Ratio in data set [1] stood at 800. Moreover, the inhibition at 13 µM in data set [2], in data set [5], in data set [9], in data set [15] and in [19] was less than 50% each time. In addition, the IC50 in data set [3] was 1200 nM; in data set [11] it was 460 nM; in data set [12] it was 110 nM; in data set [13], more than 33000 nM; in data set [20], 190 nM. Besides, the figures for the clearance in [4] and in [10] were 46 mL/min/kg and 32 mL/min/kg, respectively. Further, the fraction unbound at 18 h, 10 µM in data set [6] turned out to be 0.034. Moreover, in [7], the Activity worked out at 50%. Also, the Vd in data set [8] is 6.7 L/kg. Moreover, in data set [14], the solubility at 16 h came to 79 µM (≈ 43.6 µg/mL). This molecule also registered a microsomal CLint at 1 µM in data set [16] of 14 µL/min/mg. For the same molecule, in data set [17], the Ratio IC50 stood at 10. Moreover, the logD in data set [18] came to 3.6. In addition, the bioavailability in data set [21] was 131%. The molecule also had a half-life in data set [22] of 4.5 h.

(Values after ChEMBL document CHEMBL1817551, “Design of small molecule inhibitors of acetyl-CoA carboxylase 1 and 2 showing reduction of hepatic malonyl-CoA levels in vivo in obese Zucker rats” (Bioorg Med Chem, 2011).)
